Laboratory results reported in ChEMBL document CHEMBL2177011, “Discovery, synthesis, and biological evaluation of orally active pyrrolidone derivatives as novel inhibitors of p53-MDM2 protein-protein interaction” (J Med Chem, 2012).

Key:
Mus musculus [1] = assay: Toxicity in human A549 cells expressing wild type p53 xenografted nude BALB/C mouse assessed as reduction of body weight at 300 mg/kg, po qd for 14 days; type: organism-based; parameters: dose 300 mg/kg, route oral; conditions: in vivo, 336 h
Procedure, shortened: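 Subcutaneous A549 xenografts (right axilla) in male BALB/C nude mice (18−20 g). From day 13 (tumors 100−300 mm³), the compound was given by gavage once daily for 14 days (6 animals per group; vehicle control group). Body weight was recorded every 4 days during treatment.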

A549 [2] = assay: Antitumor activity against human A549 cells expressing wild type p53 xenografted in nude BALB/C mouse assessed as inhibition of tumor growth at 300 mg/kg, po qd for 14 days; type: functional; conditions: A549, 336 h, read-out: TGI
Procedure, shortened: (§1)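 Male BALB/C nude mice (18−20 g) had A549 cells implanted subcutaneously in the right axilla. Dosing started on day 13, when tumors reached 100−300 mm³. Mice were randomized (6 per treatment group, 10 controls) and dosed by gavage once daily for 14 days. Caliper tumor volume (TV = 1/2 × a × b²) was taken every 4 days; relative tumor volume was used. Mice were sacrificed on day 29 or 33.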

Mus musculus [3] = assay: Toxicity in nude BALB/C mouse assessed as mortality at 200 mg/kg, po qd for 14 days; type: organism-based; parameters: dose 200 mg/kg, route oral; conditions: in vivo, 336 h
Procedure, shortened: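 Male BALB/C nude mice (18−20 g) carried subcutaneous A549 implants in the right axilla. Dosing began once tumors reached 100−300 mm³, 13 days after implantation. Animals were randomized into groups of 6 per treatment and 10 controls, then given 200 mg/kg by gavage once daily for 14 consecutive days. Body weight was recorded every 4 days. Mice were sacrificed on day 29 or 33.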

A549 [4] = assay: Antitumor activity against human A549 cells expressing wild type p53 xenografted in nude BALB/C mouse assessed as inhibition of tumor growth at 200 mg/kg, po qd for 14 days; type: functional; conditions: A549, 336 h, read-out: TGI; procedure, shortened: as §1
A549 [5] = assay: Induction of apoptosis in human A549 cells expressing wild type p53 after 48 hrs using annexin V-FITC staining by flow cytometry assay; type: functional, cell-based
Procedure, shortened: (§2)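 A549 cells (5 × 10⁵ cells/mL) were seeded in six-well plates and treated at 5−20 μM for 48 h. Cells were harvested by trypsinization, washed twice in cold PBS and resuspended in binding buffer. They were stained with annexin V-FITC for 15 min at room temperature, then with PI for 15 min in the dark, and analyzed by flow cytometry; n = 3.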

A549 [6] = assay: Induction of apoptosis in human A549 cells expressing wild type p53 at 20 uM after 48 hrs using annexin V-FITC staining by flow cytometry assay; type: functional; procedure, shortened: as §2
A549 [7] = assay: Induction of apoptosis in human A549 cells expressing wild type p53 at 10 uM after 48 hrs using annexin V-FITC staining by flow cytometry assay; type: functional; procedure, shortened: as §2
[8] = biological target: Tumour suppressor protein p53/Mdm4 (Homo sapiens, UniProt P04637+O15151); assay: Inhibition of p53-MDMX interaction after 1 hr by fluorescence polarization assay; type: protein assay
Sequence of Tumour suppressor protein p53/Mdm4 (P04637 whole entry): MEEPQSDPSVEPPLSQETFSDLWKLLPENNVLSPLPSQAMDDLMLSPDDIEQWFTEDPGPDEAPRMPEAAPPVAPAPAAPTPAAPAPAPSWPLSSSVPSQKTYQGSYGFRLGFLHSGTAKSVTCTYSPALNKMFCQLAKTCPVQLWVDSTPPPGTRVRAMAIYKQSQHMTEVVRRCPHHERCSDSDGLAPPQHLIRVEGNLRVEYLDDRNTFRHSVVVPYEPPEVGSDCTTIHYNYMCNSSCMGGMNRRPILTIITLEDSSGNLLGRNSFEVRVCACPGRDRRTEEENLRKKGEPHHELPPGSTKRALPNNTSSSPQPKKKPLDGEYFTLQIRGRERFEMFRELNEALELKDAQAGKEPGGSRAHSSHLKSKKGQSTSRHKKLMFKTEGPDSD
Sequence of Tumour suppressor protein p53/Mdm4 (O15151 whole entry): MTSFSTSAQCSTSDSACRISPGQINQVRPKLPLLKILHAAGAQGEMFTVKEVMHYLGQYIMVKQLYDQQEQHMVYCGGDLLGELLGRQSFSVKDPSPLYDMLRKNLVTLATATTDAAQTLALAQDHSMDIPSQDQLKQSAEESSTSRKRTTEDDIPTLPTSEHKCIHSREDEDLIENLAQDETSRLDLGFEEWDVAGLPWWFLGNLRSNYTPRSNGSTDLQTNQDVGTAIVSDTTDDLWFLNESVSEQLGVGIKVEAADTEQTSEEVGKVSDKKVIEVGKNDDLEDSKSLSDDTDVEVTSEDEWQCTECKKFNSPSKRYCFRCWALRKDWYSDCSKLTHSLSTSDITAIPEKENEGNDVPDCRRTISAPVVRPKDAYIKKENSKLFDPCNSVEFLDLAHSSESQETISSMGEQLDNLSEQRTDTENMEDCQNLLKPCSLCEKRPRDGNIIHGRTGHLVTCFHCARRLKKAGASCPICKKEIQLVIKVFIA

NCI-H1299 = assay: Antiproliferative activity against p53 deficient human NCI-H1299 cells after 72 hrs by MTT assay; type: functional, cell-based; conditions: NCI-H1299, 72 h
Procedure, shortened: (§3)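 Cells seeded at 5−6 × 10⁴ per well and cultured 24 h, then exposed in triplicate wells to a range of compound concentrations for 72 h, with 0.1% DMSO as control. MTT (5 mg/mL solution) was added for 4 h at 37 °C, formazan dissolved in DMSO, absorbance read at 570 nm. Drug-free wells served as blanks; IC50 calculated.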

A549 [9] = assay: Antiproliferative activity against human A549 cells expressing wild type p53 after 72 hrs by MTT assay; type: functional, cell-based; conditions: Homo sapiens, A549, 72 h; read-out: IC50; procedure, shortened: as §3
U2OS = assay: Antiproliferative activity against human U2OS cells expressing wild type p53 after 72 hrs by MTT assay; type: functional, cell-based; conditions: Homo sapiens, U2OS, 72 h; read-out: IC50; procedure, shortened: as §3
SAOS-2 = assay: Antiproliferative activity against p53 deficient human Saos2 cells after 72 hrs by MTT assay; type: functional, cell-based; conditions: SAOS-2, 72 h; procedure, shortened: as §3
A549 [10] = assay: Induction of apoptosis in human A549 cells expressing wild type p53 at 5 uM after 48 hrs using annexin V-FITC staining by flow cytometry assay; type: functional; procedure, shortened: as §2

SMILES | Activity (Mus musculus [1]) | inhibition in vivo at 300 mg/kg (A549 [2]) | Activity (Mus musculus [3]) | inhibition in vivo at 200 mg/kg (A549 [4]) | Activity (A549 [5]) | Activity (A549 [6]) | Activity (A549 [7]) | Ki [8] | IC50 (NCI-H1299) | IC50 (A549 [9]) | IC50 (U2OS) | IC50 (SAOS-2) | Activity (A549 [10])
C[C@@H](NC1=C(C(=O)c2ccccc2)[C@@H](c2ccc(Br)cc2)N(CCCn2ccnc2)C1=O)c1ccccc1 | Non-toxic | 52.5% | Non-toxic | 40% | Dose-dependent effect | 17.85% | 4.02% | Not Active | 14.4 µM | 1.97 µM | 28.1 µM | 27.4 µM | 0.63%
COc1ccc(C2=N[C@@H](c3ccc(Cl)cc3)[C@@H](c3ccc(Cl)cc3)N2C(=O)N2CCNC(=O)C2)c(OC(C)C)c1 [NUTLIN-3] |  |  |  |  | Dose-dependent effect | 15.49% | 6.46% |  |  |  | 14.3 µM | 31.6 µM | 0.9%
